Measured values published in PubChem BioAssay AID588836 (Broad Institute, 2011).
Activity calls are given as the source filed them. The rule behind the calls is not given here.

The compounds below were run against Scavenger receptor class B member 1 (Mus musculus) (UniProt Q61009) (assay: inhibitors of SR-BI [3H]CE-HDL uptake, late-stage follow-up, orthogonal assay for SR-BI HDL uptake inhibitor project, wild-type cells, scintillation, powder samples (AID 588836)). Settings: CHO mSR-BI cells, [3H]cholesteryl ester HDL uptake, at 1 µM, stronger effect = lower value.
Procedure, shortened: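 System: LDL-receptor-deficient CHO cells overexpressing mouse SR-BI | Medium: Ham's F12K medium with 0.5% fatty-acid-free BSA | Reagent: [3H]CE-labeled HDL | Doses: Compound with 0.5% DMSO | Incubation: 1 h pretreatment plus 2 h uptake at 37 °C | Detection: Liquid scintillation counting of cell-associated [3H]cholesteryl ester | Read-out: Specific uptake, % of compound-free control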

Scavenger receptor class B member 1 (Mus musculus), sequence (Q61009 whole entry, looked up): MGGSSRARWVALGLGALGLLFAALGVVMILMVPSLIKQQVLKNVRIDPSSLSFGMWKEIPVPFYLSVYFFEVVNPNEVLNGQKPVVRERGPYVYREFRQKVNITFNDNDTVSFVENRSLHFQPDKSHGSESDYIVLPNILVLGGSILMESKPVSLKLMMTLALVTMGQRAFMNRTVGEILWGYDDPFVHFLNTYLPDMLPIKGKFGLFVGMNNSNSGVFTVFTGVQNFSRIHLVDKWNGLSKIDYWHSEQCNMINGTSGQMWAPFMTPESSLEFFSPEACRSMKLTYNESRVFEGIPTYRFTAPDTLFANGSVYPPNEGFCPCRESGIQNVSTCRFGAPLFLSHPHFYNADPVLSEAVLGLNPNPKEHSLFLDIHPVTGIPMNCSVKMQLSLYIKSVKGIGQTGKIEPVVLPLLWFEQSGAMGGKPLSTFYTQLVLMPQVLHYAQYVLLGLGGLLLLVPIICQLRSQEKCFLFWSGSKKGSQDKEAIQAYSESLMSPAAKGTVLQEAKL

| Compound | HDL cholesterol uptake |
| --- | --- |
| Cc1ccc2oc(-c3cccc(NC(=O)c4cc(-n5cnnc5)ccc4Cl)c3)nc2c1 | 54.8% |
| O=C(Nc1ccc(Cl)cc1C(=O)c1ccc(Cl)cc1)c1cc(Br)ccc1NS(=O)(=O)c1ccc(Cl)cc1 | 85.2% (inactive) |
| COc1ccc(-c2nnn(CC(=O)N(C3CCCCC3)C(C)C(=O)NC3CCCC3)n2)cc1OC (stereo not given) | 48.9% |

More lines, now with the values ahead:

| HDL cholesterol uptake | Compound |
| --- | --- |
| 52.6% | CCC(=O)N1CCc2cc(-c3csc(NC(=O)c4ccco4)n3)ccc21 |
| 45.9% | CCOC(=O)N1CCC(NC(=O)c2ccc3c(c2)N(Cc2ccc(F)cc2)CCS3)CC1 |
